Experimental data from ChEMBL document CHEMBL1121469, “Synthesis and biochemical screening of phenylselenium-substituted steroid hormones” (J Med Chem, 1980).

What was measured:
[1] = target: T1, Androgen receptor (Rattus norvegicus) (UniProt P15207); assay: Relative binding affinity for androgen receptor of rat prostate cytosol, displacement of [3H]R-1881 over 2 hr at 0C
T1 sequence (whole entry): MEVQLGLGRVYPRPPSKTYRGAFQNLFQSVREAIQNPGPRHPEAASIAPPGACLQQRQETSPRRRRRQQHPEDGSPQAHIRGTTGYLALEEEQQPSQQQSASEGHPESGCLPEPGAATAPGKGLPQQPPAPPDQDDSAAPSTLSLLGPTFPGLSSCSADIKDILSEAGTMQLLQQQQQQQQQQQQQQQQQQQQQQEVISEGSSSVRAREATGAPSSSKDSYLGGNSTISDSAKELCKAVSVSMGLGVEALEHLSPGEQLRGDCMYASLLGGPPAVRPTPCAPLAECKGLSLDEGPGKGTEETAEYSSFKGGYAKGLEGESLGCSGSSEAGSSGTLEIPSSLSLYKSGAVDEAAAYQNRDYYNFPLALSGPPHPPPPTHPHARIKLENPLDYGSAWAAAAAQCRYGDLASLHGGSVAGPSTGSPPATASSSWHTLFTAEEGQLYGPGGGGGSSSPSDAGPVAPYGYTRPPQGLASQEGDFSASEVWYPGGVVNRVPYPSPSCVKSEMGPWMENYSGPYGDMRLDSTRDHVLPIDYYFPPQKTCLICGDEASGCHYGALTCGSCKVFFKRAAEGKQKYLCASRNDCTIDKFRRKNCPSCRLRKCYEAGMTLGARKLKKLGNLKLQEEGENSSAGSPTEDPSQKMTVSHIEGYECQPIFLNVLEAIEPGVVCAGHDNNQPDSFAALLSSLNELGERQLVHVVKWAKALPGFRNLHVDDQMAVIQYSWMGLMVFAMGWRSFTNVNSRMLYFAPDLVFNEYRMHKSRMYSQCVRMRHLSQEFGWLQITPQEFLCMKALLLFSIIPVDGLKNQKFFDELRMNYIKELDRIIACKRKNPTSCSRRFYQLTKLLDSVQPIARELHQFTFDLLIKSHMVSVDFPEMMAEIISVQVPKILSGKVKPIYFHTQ
How it was run: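 Prostate from male Sprague–Dawley rats (140–160 g) castrated 24 h earlier, homogenised 1/5 w/v. Cytosol incubated with 2.5 nM [3H]R 1881 for 2 h at 0 °C with 0–2500 nM competitor. […] by dextran-coated charcoal (10 min, 0–4 °C; 800g). RBA is the ratio of 50%-displacing concentrations × 100, relative to testosterone.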

[2] = target: T2, Estrogen receptor (Mus musculus) (UniProt O08537+P19785); assay: Relative binding affinity for Estrogen receptor of mouse uterus cytosol, displacement of [3H]estradiol over 2 hr at 0C; format: protein assay
T2 sequence (O08537 whole entry, looked up): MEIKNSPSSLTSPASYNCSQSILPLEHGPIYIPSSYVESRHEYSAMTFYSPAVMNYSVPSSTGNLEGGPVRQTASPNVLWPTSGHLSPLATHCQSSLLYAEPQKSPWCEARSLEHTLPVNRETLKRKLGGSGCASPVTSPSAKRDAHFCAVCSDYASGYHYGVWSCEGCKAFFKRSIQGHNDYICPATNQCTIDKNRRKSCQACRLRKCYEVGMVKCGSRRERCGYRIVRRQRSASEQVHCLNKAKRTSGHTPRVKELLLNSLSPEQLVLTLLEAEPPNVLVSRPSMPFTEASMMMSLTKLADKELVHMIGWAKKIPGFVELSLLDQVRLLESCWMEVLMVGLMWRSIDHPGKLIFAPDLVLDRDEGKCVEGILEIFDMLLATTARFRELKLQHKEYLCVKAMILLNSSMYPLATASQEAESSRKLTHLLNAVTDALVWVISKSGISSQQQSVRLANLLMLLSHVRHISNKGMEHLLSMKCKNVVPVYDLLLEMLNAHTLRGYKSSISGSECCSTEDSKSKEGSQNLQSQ
T2 sequence (P19785 whole entry, looked up): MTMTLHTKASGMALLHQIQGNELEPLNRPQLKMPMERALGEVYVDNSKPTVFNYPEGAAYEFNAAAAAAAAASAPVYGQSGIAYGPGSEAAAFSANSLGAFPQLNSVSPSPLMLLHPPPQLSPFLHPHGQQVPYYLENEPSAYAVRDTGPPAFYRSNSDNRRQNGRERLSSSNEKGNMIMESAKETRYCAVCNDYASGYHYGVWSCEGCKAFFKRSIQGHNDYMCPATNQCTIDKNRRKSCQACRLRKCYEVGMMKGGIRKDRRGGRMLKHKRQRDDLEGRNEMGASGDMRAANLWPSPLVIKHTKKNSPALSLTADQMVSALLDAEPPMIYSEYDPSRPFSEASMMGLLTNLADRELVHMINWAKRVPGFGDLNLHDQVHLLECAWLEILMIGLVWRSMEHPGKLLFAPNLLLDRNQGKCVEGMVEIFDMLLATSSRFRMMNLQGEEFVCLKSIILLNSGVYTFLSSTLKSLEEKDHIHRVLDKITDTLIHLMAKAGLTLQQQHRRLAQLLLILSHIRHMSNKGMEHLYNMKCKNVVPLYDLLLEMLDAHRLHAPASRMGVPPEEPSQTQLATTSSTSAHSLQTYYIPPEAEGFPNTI
How it was run: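 Cytosol from uteri of 18-day-old female Swiss mice (homogenised 1/50 w/v), incubated with 5 nM [3H]estradiol for 2 h at 0 °C with 0–2500 nM unlabeled competitor. Bound ligand separated by dextran-coated charcoal, 10 min at 0–4 °C, then centrifuged at 800g. RBA = (50%-displacing concentration of unlabeled estradiol / that of competitor) × 100. Mean of ≥3 experiments or 2 concordant.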

[3] = target: T3, Glucocorticoid receptor (Rattus norvegicus) (UniProt P06536); assay: Relative binding affinity for glucocorticoid receptor of rat liver cytosol, displacement of [3H]dexamethasone over 4 hr at 0C
T3 sequence (whole entry): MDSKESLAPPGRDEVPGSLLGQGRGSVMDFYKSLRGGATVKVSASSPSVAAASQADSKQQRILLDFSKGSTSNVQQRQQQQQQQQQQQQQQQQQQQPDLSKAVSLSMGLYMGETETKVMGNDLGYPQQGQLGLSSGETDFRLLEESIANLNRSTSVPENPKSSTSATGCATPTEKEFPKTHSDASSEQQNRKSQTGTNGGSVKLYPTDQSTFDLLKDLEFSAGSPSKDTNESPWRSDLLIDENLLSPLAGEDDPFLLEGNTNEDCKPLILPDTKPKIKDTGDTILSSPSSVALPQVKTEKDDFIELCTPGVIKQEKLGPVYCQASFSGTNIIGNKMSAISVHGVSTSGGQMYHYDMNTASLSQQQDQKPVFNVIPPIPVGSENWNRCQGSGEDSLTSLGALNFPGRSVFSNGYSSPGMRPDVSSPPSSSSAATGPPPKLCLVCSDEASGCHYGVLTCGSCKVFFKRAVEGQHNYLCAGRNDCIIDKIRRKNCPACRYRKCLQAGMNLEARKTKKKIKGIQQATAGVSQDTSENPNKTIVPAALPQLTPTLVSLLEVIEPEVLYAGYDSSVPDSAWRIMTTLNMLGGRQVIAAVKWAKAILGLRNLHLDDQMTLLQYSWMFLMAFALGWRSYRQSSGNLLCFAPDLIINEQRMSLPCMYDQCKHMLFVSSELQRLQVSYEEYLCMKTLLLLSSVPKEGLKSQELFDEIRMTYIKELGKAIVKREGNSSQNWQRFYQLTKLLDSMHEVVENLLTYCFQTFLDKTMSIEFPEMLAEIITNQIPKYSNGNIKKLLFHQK
How it was run: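 Rats (male Sprague–Dawley, 140–160 g) adrenalectomized 4–7 days earlier. Perfused liver homogenised 1/10 in Tris-sucrose buffer and spun at 105000g for 60 min at 4 °C. Cytosol incubated with 5 nM [3H]dexamethasone for 4 h at 0 °C with 0–2500 nM competitor. Dextran-charcoal separation used. RBA relative to dexamethasone = 100.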

[4] = target: T4, Mineralocorticoid receptor (Rattus norvegicus) (UniProt P22199); assay: Relative binding affinity for mineralocorticoid receptor of rat kidney homogenates, displacement of [3H]aldosterone over 30 min at 25 degree C
T4 sequence (whole entry): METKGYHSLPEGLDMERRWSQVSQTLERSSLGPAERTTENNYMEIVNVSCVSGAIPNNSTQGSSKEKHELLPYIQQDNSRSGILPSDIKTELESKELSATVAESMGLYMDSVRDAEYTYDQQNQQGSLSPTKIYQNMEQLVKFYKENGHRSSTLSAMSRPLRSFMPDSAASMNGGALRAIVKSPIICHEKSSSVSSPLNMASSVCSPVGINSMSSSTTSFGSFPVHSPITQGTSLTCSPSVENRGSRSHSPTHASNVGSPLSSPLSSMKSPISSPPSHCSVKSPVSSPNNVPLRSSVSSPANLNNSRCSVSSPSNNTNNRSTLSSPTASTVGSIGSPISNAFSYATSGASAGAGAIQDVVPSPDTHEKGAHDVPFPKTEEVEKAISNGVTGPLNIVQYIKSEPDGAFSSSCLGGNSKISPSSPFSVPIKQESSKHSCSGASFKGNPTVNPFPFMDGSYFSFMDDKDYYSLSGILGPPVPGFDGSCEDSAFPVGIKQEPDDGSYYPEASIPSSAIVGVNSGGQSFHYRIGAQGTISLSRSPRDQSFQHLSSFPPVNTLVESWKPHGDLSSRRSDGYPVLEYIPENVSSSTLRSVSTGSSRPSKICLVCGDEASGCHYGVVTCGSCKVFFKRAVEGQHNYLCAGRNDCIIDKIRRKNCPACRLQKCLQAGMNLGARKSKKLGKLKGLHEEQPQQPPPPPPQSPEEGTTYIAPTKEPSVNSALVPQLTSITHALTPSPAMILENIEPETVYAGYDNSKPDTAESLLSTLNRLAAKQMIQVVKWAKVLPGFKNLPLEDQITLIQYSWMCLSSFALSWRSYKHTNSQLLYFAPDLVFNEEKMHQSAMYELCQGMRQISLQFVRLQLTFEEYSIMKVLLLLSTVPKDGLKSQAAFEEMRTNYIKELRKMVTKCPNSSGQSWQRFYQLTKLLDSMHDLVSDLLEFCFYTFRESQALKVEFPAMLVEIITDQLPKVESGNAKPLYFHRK
How it was run: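 Perfused kidneys from adrenalectomized (4–7 days) male Sprague–Dawley rats homogenised 1/3 in Krebs-Ringer phosphate buffer. Homogenate incubated with 2.5 nM [3H]aldosterone for 30 min at 25 °C with 0–2500 nM competitor, then centrifuged at 800g for 10 min at 0 °C. Bound ligand measured by dextran-charcoal. RBA relative to aldosterone = 100.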

[5] = target: T5, Progesterone receptor (Oryctolagus cuniculus) (UniProt P06186); assay: Relative binding affinity for Progesterone receptor of rabbit uterus cytosol, displacement of [3H]R5020 over 24 hr at 0C
T5 sequence (whole entry): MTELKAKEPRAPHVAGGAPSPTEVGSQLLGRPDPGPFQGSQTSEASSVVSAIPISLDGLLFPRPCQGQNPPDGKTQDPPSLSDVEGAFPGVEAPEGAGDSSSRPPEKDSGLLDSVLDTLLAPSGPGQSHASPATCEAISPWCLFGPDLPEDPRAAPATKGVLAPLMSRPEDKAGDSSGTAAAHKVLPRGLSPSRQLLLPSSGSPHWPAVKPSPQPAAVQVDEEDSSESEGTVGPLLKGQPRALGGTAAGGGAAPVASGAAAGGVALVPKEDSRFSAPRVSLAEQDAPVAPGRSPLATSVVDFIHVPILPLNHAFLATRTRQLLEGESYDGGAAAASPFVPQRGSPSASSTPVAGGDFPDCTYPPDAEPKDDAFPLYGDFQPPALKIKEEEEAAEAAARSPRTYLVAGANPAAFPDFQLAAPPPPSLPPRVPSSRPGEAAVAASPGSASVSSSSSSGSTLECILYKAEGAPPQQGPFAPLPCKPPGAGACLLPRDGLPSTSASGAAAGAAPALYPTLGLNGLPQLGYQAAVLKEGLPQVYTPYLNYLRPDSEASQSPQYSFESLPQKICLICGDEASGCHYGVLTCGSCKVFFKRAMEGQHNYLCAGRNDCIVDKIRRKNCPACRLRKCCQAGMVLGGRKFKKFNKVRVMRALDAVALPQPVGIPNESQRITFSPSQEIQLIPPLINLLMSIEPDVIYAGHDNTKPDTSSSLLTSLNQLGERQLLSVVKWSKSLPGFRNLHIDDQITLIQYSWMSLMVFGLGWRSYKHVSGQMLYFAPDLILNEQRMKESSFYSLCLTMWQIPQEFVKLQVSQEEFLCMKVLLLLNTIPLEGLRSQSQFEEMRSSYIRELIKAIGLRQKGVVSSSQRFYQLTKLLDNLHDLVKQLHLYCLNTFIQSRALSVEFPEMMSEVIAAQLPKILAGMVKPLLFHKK
How it was run: (§1)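 Uteri from estrogen-primed female New Zealand rabbits (1 kg, 50–55 days old) homogenised 1/50 in 10 mM Tris-HCl pH 7.4, 0.25 M sucrose. Cytosol spun at 105000g for 60 min at 4 °C, then incubated with 2.5 nM [3H]R 5020 for 24 h at 0 °C with 0–2500 nM competitor. Bound ligand taken by dextran-charcoal. RBA taken relative to progesterone.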

[6] = target: T2, Estrogen receptor (Mus musculus); assay: Binding affinity to Steroid Hormone Receptor was determined using [6,7-3H]estradiol as radioligand; format: protein assay; conditions: tested as the 3H-labelled form
How it was run: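 Uteri came from 18-day-old female Swiss mice and were homogenized 1/50 (w/v). Uterine cytosol was labeled with 5 nM [3H]estradiol for 2 h at 0 °C with 0–2500 nM competing steroid. Bound radioactivity was measured after dextran-coated charcoal treatment and an 800g centrifugation. The 50%-inhibition concentrations gave RBA × 100 relative to estradiol (100). Results are means of ≥3 or two experiments.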

[7] = target: T4, Mineralocorticoid receptor (Rattus norvegicus); assay: Binding affinity to Steroid Hormone Receptor was determined using [1,2-3 H]aldosterone as radioligand
How it was run: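 Rats were male Sprague–Dawley, 140–160 g, adrenalectomized 4–7 days. Perfused kidney was homogenized 1/3 (w/v) in Krebs-Ringer phosphate buffer. Homogenate was incubated with 2.5 nM [3H]aldosterone for 30 min at 25 °C with 0–2500 nM competitor, then spun at 800g for 10 min at 0 °C. Bound ligand was separated by dextran-coated charcoal. RBA = 100 × ratio of the 50%-displacing concentrations, with aldosterone set at 100.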

[8] = target: T5, Progesterone receptor (Oryctolagus cuniculus); assay: Binding affinity to Steroid Hormone Receptor was determined using [6,7-3H]R5020 as radioligand; how it was run: as §1
[9] = target: T3, Glucocorticoid receptor (Rattus norvegicus)
[10] = target: T1, Androgen receptor (Rattus norvegicus); assay: Binding affinity to Steroid Hormone Receptor was determined using [6,7-3H] R 1881 as radioligand; conditions: tested as the 3H-labelled form
How it was run: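 Prostate was taken from male Sprague–Dawley rats (140–160 g) castrated 24 h before and homogenized 1/5 (w/v). Cytosol was incubated with 2.5 nM [3H]R 1881 for 2 h at 0 °C with 0–2500 nM unlabeled competitor. Free ligand was removed with DCC (0.625% dextran–1.25% charcoal, 10 min, 0–4 °C, 800g spin). RBA is relative to testosterone = 100. Values are means of ≥3 experiments (SEM) or of two.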

SMILES | RBA [1] | RBA [2] | RBA [3] | RBA [4] | RBA [5] | also measured
CC12CCC(=O)C=C1CCC1C2CCC2(C)C1C[C@H]([Se]c1ccccc1)C2O (stereo not given in full) | 1.9 | < 0.1 | < 0.1 | < 0.1 | < 0.1 | –
CCC(=O)[C@@]1(C)CC[C@H]2[C@@H]3CCC4=CC(=O)CCC4=C3CCC21C (stereo not given in full) | – | – | – | – | – | Specific activity [6]: 57 Ci mM-1
CC12CCC(=O)C=C1CCC1C2CCC2(C)C1C[C@@H]([Se]c1ccccc1)C2O (stereo not given in full) | 0.33 | < 0.1 | 0.23 | 0.15 | 0.8 | –
C[C@]12CC[C@@H]3c4ccc(O)cc4CC[C@H]3[C@@H]1CC[C@@H]2O | – | – | – | – | – | Specific activity [7]: 50 Ci mM-1
C[C@]1(O)CC[C@H]2[C@@H]3CCC4=CC(=O)CCC4=C3C=C[C@@]21C | – | – | – | – | – | Specific activity [8]: 56 Ci mM-1
CC(=O)[C@@]1([Se]c2ccccc2)CCC2C3CCC4=CC(=O)CCC4(C)C3CCC21C (stereo not given in full) | < 0.1 | < 0.1 | < 0.1 | 0.23 | 2.1 | –
C[C@@H]1C[C@H]2[C@@H]3CCC4=CC(=O)C=C[C@]4(C)[C@@]3(F)[C@@H](O)C[C@]2(C)[C@@]1(O)C(=O)CO | – | – | – | – | – | Specific activity [9]: 26 Ci mM-1
CC12CCC(=O)C=C1CCC1C2C2CC3(C(O)O2)C(C(=O)CO)CCC13 (stereo not given) | – | – | – | – | – | Specific activity [10]: 53 Ci mM-1
CC12CCC(=O)C=C1CCC1C2CCC2(C)C1CC[C@@H]2C(=O)C[Se]c1ccccc1 (stereo not given in full) | 1.7 | < 0.1 | 0.6 | 2.1 | 59 | –
